We go through five compounds from paper PMC5120626 (Dermatology and Therapy, 2016).

For orientation: logD means the decadic logarithm of the distribution of all forms, ionised or not, between an organic phase and buffer at a given pH. Low values mean lower lipophilicity, high ones higher lipophilicity.

A short description of data set [1]: Skin penetration in a Franz chamber diffusion set-up. In kind it is in vitro ADME, human. To be noted: 21 h. The method in brief: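 Full-thickness human abdominal skin in vertical Franz cells (2 cm orifice, nine cells per treatment) at 32 °C, with stirred EpiLife plus keratinocyte supplement as receptor. 0.1% w/v hydroalcoholic gel applied for 21 h. Surface excess removed, stratum corneum tape-stripped 12 times, then epidermis and dermis heat-separated and quantified. LOQ 3 ng/biopsy; Mann–Whitney comparison.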

The next data set has as its system UV-induced skin tumors. The experiment in a line: UV-induced skin cancer mouse model. In kind it is in vivo. The note with it: two consecutive days.
A short description of a further data set: Distribution coefficient. To be noted: octanol/citrate buffer, pH 3. In kind it is physicochemical.
A short description of data set [2]: Stability in hydroalcoholic gel. In kind it is physicochemical. The note with it: for Largest single impurity (5-isomer re-arrangement product): 0.05% w/v gel, 25 °C/60%RH. The method, boiled down: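 Hydroalcoholic gel at pH 2.8 in citrate buffer, containing benzyl alcohol and isopropanol. For assay, 0.4 g gel was dispersed in 0.1% phosphoric acid/acetonitrile 50:50 and diluted to 10.0 mL. Reverse-phase UHPLC on an HSS C18 column with a 50–95% acetonitrile gradient and UV at 220 nm, against an external reference standard. Run in duplicate.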

Data set [3] has as its system primary epidermal keratinocytes. In words: Keratinocyte viability and caspase 3/7 activation. In kind it is cell-based, human. The note with it: growth-arresting concentrations (100 nM and above); 72 h.
Data set [4] is described as follows: First tier chemical stability assessment in aqueous buffer. In kind it is physicochemical. To be noted: aqueous buffer pH 7.4; 16 h, room temperature.
For data set [5], the system named is primary epidermal keratinocytes. The experiment in a line: Keratinocyte proliferation. In kind it is cell-based, human. To be noted: concentrations from 100 nM to 10 µM; 72 h. The method, boiled down:
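Primary adult human epidermal keratinocytes (log phase) at 4 × 10^3 cells/well in serum-free EpiLife with HKGS, overnight at 37 °C. Exposed to titrated test compound for 72 h. Proliferation read as DNA content with CyQUANT Direct stain. Percent inhibition normalised to 1 µM geldanamycin.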

The subject of the next data set is B16 melanoma. The experiment in a line: B16 melanoma mouse model. In kind it is in vivo. To be noted: 0.1% in hydroalcoholic gel, topical, two consecutive days; at 3 months. The method in brief: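 Female C57BL/6J mice aged 8–10 weeks received 5 × 10^5 B16 cells intradermally in the flank. Once nodules were visible, tumours were measured by caliper (volume […]) and mice split into cohorts of 8–10 with equal volumes. Treatment was topical, 20 µL of 0.1% hydroalcoholic gel on two consecutive days. The endpoint was a tumour above 250 mm3 or ulceration.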

Data set [6] is described as follows: Local skin reaction in guinea pigs. In kind it is in vivo, guinea pig. The note with it: single topical application, 0.015% and 0.05% gel; hairless guinea pigs. The method in brief: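 Seven female IAF hairless guinea pigs (Crl:HA-Hr Hr) received 10 µL of 0.015% or 0.05% gel, or vehicle, on five 2 cm2 flank fields, one condition per field. LSR was scored daily for up to 4 days as a composite of edema, erythema, ulceration and subcutaneous bleeding. Four animals were killed at 24 h for 4 mm punch biopsies and H&E sections.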

For data set [7], the system named is keratinocyte differentiation markers (INVL, TGM1, FLG, LOR) in primary human epidermal keratinocytes. The experiment in a line: Real-time quantitative PCR of keratinocyte differentiation markers. In kind it is cell-based. The method, boiled down: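 Primary human epidermal keratinocytes in low-calcium EpiLife (0.06 mM CaCl2) were given 100 nM test compound for 72 h, with or without 500 nM bisindolylmaleimide I for 30 min beforehand. High-calcium medium (1.8 mM) served as the differentiation reference. KRT1, KRT10, INVL, TGM1, FLG and LOR measured by qPCR, normalised to PPIA, RPLP0, GAPDH and TBP and expressed relative to vehicle. Two donors.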

For data set [8] the following is noted: cited from earlier work.
Data set [9] has as its system IL-8 release from primary epidermal keratinocytes. The experiment in a line: Keratinocyte IL-8 release. In kind it is cell-based, human. The note with it: relative to ingenol disoxate. The method, boiled down: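 Primary adult human epidermal keratinocytes seeded at 1 × 10^4 cells/well in serum-free EpiLife with HKGS, overnight at 37 °C. Titrated test compound applied for 6 h. Secreted IL-8 measured by MSD 4-spot plates or HTRF. The EC50 is the concentration giving 50% of the maximum reached by a reference ingenol ester, from four experiments.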

The nature of data set [10]: Stability in phosphate buffer. In kind it is physicochemical. To be noted: phosphate buffer pH 7.4, 37 °C.
A further data set deals with Neutrophil granulocytes. In words: Neutrophil granulocyte respiratory burst. In kind it is cell-based. To be noted: relative to ingenol disoxate. The method in brief:
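Human neutrophils isolated from buffy coats by sedimentation, Lymphoprep density centrifugation and erythrocyte lysis. Plated at 2.5 × 10^5 cells/well in HBSS with Ca2+/Mg2+, 0.1% BSA and 5 mM glucose. Titrated test compound premixed with 10 µM hydroethidine for 40 min at ambient temperature; fluorescence ex 485/em 579 nm.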

Consider `C/C=C(/C)C(=O)O[C@H]1C(C)=C[C@]23C(=O)[C@@H](C=C(CO)[C@@H](O)[C@]12O)[C@H]1[C@@H](C[C@H]3C)C1(C)C` [Ingenol mebutate, Ingenol 3-Angelate], for which, in [1] (0.1% gel), the “epidermal relative to dermal concentration” value is given as “more than 100 fold”. Besides, in data set [1] (0.1% in hydroalcoholic gel, topical), the Dermal exposure level was found to be 364 ± 64 nM. Further, the epidermal concentration level in [1] (0.1% in hydroalcoholic gel, topical, stratum corneum removed) is listed as 100 µM. The antitumor effect result is “slightly weaker effect” in the data set with UV-induced skin tumors (0.05% gel) and “comparable effect” in the data set with UV-induced skin tumors (0.1% gel). Besides, the tumor clearance entry with UV-induced skin tumors (topical gel, SKH1 mice, largely maintained 5 weeks post treatment) was “more than 50%”. The compound further gave a pH-dependent lipophilicity (logD) at 24 h in “Distribution coefficient” of 3.5. Besides, the decrease of concentration in data set [2] (0.05% gel, after 6 months storage at 25 °C/60%RH) is reported as 8.0 % of label claim. Further, the “Largest single impurity (5-isomer re-arrangement product)” value is listed as 5.1 area % in data set [2] (6 months) and 0.2 area % in data set [2] (Start). For the same compound, the “cytotoxicity or apoptosis (viability, caspase 3/7)” value in [3] is listed as “No signs of cytotoxicity or apoptosis”. In data set [4], this compound yielded a compound recovered of 60%. In addition, in data set [5], the growth inhibition result is reported as “Total growth inhibition without obvious signs of toxicity”. Besides, the “animals remaining tumor free (overall tumor free survival)” value with B16 melanoma amounted to 45%. Further, the “local skin reaction (LSR)” value in [6] was “robust LSR response”. Moreover, in data set [6], the “time of peak local skin reaction” value stood at 24 h. Besides, the “transcription of intermediate (INVL) and late (TGM1, FLG, LOR) keratinocyte differentiation markers” value in [7] (100 nM, 72 h, low calcium medium) is given as “stimulated transcription”.

On to `CC1=C[C@]23C(=O)[C@@H](C=C(CO)[C@@H](O)[C@]2(O)[C@H]1O)[C@H]1[C@@H](C[C@H]3C)C1(C)C` [Ingenol], for which the biological activity result in data set [8] is given as “lacks biological activity”.

Regarding `CN(C)CCCn1cc(C2=C(c3c[nH]c4ccccc34)C(=O)NC2=O)c2ccccc21` [bisindolylmaleimide-1, bisindolylmaleimide I], the “effect of pretreatment on marker induction by ingenol derivatives” value in [7] (500 nM, 30 min pre-incubation before 100 nM ingenol derivatives) is on record as “abolished”.

`CCc1noc(CC)c1C(=O)OC1C(CO)=CC2C(=O)C3(C=C(C)C(O)C13O)C(C)CC1C2C1(C)C` (stereo not shown) [compound 8, Ingenol-5-(3,5-Diethylisoxazole-4-Carboxylate)]: in data set [9], the “fold less potent in IL-8 release assay” value is reported as “approximately tenfold”. Moreover, in [10], the “20-isomer in equilibrated mixture” value was 86–88%. In addition, the “fold less potent in neutrophil activation assay” value in the data set with Neutrophil granulocytes was ~56 fold.

For `CCc1noc(CC)c1C(=O)OCC1=CC2C(=O)C3(C=C(C)C(O)C3(O)C1O)C(C)CC1C2C1(C)C` (stereo not shown) [compound 9, Ingenol-20-(3,5-Diethylisoxazole-4-Carboxylate)], the “fold less potent in IL-8 release assay” value in data set [9] is given as “at least 150 fold”. Besides, the stability over time entry in data set [10] (24 h) is reported as “did not change over time”. The “fold less potent in neutrophil activation assay” value in the data set with Neutrophil granulocytes is reported as “at least 150 fold”.
